Laboratory results taken from ChEMBL document CHEMBL3352699 (J Med Chem, 2014).
≈ marks a conversion by molar mass, not a printed value.

Key:
[1] = Octanol-water partition coefficient, log D of the compound at pH 7.4 by shake flask method; type: physicochemical
[2] = molecular target: T1, Pyroglutamylated RF-amide peptide receptor (Homo sapiens, UniProt Q96P65); assay: Inhibition of human GPR103 receptor expressed in CHOK1 cells by IP-1 assay; type: cell-based, CHO-K1
T1 sequence (Q96P65 whole entry): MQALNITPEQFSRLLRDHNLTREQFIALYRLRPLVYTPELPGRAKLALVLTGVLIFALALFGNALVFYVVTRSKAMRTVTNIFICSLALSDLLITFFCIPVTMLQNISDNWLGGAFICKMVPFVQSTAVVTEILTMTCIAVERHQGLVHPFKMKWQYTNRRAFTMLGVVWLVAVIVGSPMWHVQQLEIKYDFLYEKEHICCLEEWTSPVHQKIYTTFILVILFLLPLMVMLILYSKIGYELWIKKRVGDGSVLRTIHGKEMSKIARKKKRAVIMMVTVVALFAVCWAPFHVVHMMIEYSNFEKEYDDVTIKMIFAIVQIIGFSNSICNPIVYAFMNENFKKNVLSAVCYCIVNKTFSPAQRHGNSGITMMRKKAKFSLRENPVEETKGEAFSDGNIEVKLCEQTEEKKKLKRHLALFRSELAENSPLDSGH
Outline: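 Cryopreserved human QRFP/GPR103 receptor cell line thawed in stimulation buffer, preincubated with compound at 37 °C, 5% CO2, then stimulated with hQRFP43 at EC80 for 50 min at 37 °C. IP-1 read by HTRF (665/620 nm ratio). IC50 mean of N = 2−52 determinations, one to three replicates per concentration; CIR 2.0, MDR 2.8.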

[3] = molecular target: T1, Pyroglutamylated RF-amide peptide receptor; assay: Displacement of [125I]QRFP43 from human GPR103 receptor expressed in HEK cells after 90 mins incubation by scintillation counting; type: cell-based, HEK293
Outline: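 HEK membranes overexpressing human GPR103 incubated with compound and 0.25 nM 125I-hQRFP43 in 50 mM Tris pH 7.4, 1 mM EDTA, 0.1% BSA at 30 °C for 90 min. Bound radioligand separated by vacuum filtration and counted by scintillation. IC50 mean of N = 2−5 determinations, one replicate per concentration; CIR 1.7, MDR 2.1.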

[4] = Inhibition of mouse GPR103A receptor expressed in CHO cells by IP-1 assay; type: cell-based
Outline: (§1)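 CHO cells overexpressing mouse GPR103A or GPR103B thawed in stimulation buffer, preincubated with compound at 37 °C, 5% CO2, then stimulated with hQRFP43 at EC80 for 50 min at 37 °C. IP-1 measured by HTRF (665/620 nm ratio).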

[5] = Inhibition of mouse GPR103B receptor expressed in CHO cells by IP-1 assay; type: cell-based; outline: as §1
[6] = Solubility of the compound in HBSS buffer at pH 7.4 after 18 hrs by LC/MS/MS analysis; type: physicochemical
[7] = Intrinsic clearance in human hepatocytes measured per 10^6 cells; type: ADME, cell-based, Hepatocyte; conditions: read-out: CLH
Outline: (§2)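 Intrinsic clearance corrected for unspecific binding in the incubations. CIR 1.4 for human hepatocytes, 1.7 for human liver microsomes.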

[8] = Intrinsic clearance in human liver microsomes; type: ADME; conditions: read-out: CLH; outline: as §2
[9] = Apparent permeability across apical to basolateral side in human Caco2 cells by LC-MS/MS analysis; type: ADME, cell-based; conditions: Caco-2, read-out: permeability
[10] = molecular target: Cytochrome P450 2D6 (Homo sapiens, UniProt P10635); assay: Inhibition of human CYP2D6 after 20 to 50 mins by high-throughput fluorescence assay; type: ADME
[11] = molecular target: Voltage-gated inwardly rectifying potassium channel KCNH2 (Homo sapiens, UniProt Q12809); assay: Inhibition of human ERG expressed in CHO cells by electrophysiology assay; type: cell-based
[12] = molecular target: Sodium channel protein type 5 subunit alpha (Homo sapiens, UniProt Q14524); assay: Inhibition of human Nav1.5 expressed in CHO cells by electrophysiology assay; type: cell-based
[13] = molecular target: Potassium voltage-gated channel subfamily E member 1 (Homo sapiens, UniProt P15382); assay: Inhibition of human cardiac slowly activating delayed rectifier K+ channel expressed in CHO cells by electrophysiology assay; type: cell-based
[14] = molecular target: Cytochrome P450 3A4 (Homo sapiens, UniProt P08684); assay: Inhibition of human recombinant CYP3A4 after 20 to 50 mins by high-throughput fluorescence assay; type: ADME; conditions: recombinant enzyme
[15] = molecular target: T2, Cytochrome P450 1A2 (Homo sapiens, UniProt P05177); assay: Inhibition of human recombinant CYP1A2 after 20 to 50 mins by high-throughput fluorescence assay; type: ADME; conditions: recombinant enzyme
T2 sequence (P05177 whole entry): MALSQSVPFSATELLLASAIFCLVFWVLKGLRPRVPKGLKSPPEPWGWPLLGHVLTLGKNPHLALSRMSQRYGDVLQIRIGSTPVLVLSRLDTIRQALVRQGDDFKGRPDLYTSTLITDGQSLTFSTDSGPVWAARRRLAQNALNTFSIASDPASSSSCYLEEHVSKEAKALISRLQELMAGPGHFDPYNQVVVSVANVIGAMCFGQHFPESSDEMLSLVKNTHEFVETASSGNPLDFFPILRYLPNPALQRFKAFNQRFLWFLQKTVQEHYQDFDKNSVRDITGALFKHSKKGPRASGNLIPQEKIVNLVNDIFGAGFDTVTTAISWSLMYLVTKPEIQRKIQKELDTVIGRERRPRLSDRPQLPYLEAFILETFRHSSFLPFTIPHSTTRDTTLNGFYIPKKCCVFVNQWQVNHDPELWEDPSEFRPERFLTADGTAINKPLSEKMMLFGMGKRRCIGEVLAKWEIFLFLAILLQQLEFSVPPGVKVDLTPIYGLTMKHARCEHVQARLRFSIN

[16] = molecular target: T3, Cytochrome P450 2C8 (Homo sapiens, UniProt P10632); assay: Inhibition of human recombinant CYP2C8 after 20 to 50 mins by high-throughput fluorescence assay; type: ADME; conditions: recombinant enzyme
T3 sequence (P10632 whole entry): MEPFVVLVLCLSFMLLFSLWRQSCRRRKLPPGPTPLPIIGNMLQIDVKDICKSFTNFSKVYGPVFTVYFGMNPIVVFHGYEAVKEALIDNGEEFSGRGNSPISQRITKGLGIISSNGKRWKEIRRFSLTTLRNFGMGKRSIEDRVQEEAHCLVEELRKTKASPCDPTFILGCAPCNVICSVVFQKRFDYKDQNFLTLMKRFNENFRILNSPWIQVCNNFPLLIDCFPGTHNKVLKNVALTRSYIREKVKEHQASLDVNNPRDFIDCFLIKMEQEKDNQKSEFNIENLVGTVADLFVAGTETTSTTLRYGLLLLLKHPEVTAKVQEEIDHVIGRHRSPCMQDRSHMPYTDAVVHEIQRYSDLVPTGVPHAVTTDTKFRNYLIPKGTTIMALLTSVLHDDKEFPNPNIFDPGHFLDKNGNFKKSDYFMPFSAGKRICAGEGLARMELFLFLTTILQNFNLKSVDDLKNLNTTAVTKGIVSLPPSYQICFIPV

[17] = molecular target: Cytochrome P450 2C9 (Homo sapiens, UniProt P11712); assay: Inhibition of human recombinant CYP2C9 after 20 to 50 mins by high-throughput fluorescence assay; type: ADME; conditions: recombinant enzyme
[18] = molecular target: Cytochrome P450 2C19 (Homo sapiens, UniProt P33261); assay: Inhibition of human recombinant CYP2C19 after 20 to 50 mins by high-throughput fluorescence assay; type: ADME; conditions: recombinant enzyme
Sequence of Cytochrome P450 2C19 (P33261 whole entry): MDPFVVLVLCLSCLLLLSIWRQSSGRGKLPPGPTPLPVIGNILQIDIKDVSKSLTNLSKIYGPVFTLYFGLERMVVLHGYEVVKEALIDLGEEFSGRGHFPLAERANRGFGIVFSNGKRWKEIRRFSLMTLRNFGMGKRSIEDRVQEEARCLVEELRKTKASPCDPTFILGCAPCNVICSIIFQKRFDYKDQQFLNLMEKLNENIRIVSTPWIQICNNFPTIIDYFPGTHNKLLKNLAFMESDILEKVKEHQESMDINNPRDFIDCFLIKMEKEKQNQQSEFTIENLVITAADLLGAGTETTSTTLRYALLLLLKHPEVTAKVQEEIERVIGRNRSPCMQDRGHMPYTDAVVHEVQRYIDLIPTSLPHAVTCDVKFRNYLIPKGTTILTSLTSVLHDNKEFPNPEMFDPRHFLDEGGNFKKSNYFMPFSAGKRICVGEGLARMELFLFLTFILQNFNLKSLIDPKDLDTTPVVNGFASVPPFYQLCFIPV

Sequence of Cytochrome P450 2D6 (P10635 whole entry): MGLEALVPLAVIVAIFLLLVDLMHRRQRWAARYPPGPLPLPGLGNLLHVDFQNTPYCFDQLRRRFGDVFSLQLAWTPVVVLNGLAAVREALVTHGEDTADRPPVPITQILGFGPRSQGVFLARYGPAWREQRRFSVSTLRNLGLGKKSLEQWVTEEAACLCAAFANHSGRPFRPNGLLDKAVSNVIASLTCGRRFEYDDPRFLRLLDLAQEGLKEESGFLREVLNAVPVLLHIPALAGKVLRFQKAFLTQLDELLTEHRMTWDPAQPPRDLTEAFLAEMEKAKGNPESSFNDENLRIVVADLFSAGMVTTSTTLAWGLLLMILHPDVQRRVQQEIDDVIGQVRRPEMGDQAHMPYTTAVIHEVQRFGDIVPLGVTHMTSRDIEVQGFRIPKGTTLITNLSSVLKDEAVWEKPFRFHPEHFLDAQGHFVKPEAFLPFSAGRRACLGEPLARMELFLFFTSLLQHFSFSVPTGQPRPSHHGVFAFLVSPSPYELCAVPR
Sequence of Sodium channel protein type 5 subunit alpha (Q14524 whole entry): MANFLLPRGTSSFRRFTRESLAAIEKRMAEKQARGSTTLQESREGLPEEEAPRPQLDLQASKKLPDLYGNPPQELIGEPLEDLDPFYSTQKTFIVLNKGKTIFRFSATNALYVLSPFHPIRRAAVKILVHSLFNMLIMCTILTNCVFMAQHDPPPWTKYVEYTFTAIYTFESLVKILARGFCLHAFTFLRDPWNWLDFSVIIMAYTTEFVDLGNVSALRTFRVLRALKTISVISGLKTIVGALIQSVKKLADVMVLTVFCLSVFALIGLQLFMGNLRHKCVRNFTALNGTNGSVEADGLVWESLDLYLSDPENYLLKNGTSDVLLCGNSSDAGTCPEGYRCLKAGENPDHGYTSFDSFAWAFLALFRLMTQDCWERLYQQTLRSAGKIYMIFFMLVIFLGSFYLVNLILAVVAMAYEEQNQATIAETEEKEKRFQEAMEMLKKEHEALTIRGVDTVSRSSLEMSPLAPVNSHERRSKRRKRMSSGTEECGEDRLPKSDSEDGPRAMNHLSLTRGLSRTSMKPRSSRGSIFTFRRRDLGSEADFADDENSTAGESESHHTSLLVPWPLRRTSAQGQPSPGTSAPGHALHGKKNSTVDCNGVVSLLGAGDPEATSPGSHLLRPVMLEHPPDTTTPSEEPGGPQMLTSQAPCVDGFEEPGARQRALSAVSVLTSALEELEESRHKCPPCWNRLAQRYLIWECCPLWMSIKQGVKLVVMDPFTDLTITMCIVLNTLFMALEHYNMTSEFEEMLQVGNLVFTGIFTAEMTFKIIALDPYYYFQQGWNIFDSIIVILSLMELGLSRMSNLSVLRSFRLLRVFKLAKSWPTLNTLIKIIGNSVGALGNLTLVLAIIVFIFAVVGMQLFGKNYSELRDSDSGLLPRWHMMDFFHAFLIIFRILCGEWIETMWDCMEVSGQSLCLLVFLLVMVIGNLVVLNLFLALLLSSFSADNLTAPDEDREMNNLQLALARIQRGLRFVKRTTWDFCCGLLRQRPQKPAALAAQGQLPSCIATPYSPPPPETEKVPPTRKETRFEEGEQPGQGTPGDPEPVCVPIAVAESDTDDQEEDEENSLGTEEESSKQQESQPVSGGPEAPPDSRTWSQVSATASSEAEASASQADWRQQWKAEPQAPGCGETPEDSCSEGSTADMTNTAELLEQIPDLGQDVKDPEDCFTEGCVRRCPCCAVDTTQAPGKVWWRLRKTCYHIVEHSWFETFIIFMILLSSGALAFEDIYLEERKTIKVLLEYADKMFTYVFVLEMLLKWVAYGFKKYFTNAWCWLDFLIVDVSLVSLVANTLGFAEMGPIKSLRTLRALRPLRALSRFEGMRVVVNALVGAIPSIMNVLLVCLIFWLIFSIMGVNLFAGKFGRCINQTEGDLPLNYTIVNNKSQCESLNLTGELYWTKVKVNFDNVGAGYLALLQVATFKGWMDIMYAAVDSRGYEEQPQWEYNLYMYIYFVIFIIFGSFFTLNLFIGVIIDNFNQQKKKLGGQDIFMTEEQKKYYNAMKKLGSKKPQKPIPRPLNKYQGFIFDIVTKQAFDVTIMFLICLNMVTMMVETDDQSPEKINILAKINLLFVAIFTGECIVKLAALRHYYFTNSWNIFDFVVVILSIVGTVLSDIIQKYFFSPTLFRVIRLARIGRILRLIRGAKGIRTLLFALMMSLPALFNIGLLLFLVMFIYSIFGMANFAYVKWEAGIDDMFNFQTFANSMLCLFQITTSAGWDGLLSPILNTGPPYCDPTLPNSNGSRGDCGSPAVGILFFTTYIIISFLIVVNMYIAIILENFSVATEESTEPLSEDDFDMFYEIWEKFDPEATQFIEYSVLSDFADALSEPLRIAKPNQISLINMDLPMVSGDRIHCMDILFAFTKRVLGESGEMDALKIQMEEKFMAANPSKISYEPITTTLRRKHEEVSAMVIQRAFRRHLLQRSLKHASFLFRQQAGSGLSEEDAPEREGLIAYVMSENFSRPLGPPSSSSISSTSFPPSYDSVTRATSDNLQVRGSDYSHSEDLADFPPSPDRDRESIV
Sequence of Cytochrome P450 3A4 (P08684 whole entry): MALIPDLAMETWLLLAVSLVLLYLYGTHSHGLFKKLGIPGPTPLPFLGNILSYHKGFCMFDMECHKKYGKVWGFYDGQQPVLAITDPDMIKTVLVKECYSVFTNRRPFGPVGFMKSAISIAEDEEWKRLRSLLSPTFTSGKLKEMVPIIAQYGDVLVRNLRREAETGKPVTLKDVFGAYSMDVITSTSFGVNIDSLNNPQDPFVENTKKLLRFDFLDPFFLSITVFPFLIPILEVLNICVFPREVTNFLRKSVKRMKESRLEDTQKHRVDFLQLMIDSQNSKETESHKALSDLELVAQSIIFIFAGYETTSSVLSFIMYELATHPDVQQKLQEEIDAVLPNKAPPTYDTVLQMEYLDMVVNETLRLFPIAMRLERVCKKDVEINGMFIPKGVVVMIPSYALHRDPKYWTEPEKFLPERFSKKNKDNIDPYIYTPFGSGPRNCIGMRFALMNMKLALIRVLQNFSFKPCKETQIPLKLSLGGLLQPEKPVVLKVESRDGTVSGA
Sequence of Voltage-gated inwardly rectifying potassium channel KCNH2 (Q12809 whole entry): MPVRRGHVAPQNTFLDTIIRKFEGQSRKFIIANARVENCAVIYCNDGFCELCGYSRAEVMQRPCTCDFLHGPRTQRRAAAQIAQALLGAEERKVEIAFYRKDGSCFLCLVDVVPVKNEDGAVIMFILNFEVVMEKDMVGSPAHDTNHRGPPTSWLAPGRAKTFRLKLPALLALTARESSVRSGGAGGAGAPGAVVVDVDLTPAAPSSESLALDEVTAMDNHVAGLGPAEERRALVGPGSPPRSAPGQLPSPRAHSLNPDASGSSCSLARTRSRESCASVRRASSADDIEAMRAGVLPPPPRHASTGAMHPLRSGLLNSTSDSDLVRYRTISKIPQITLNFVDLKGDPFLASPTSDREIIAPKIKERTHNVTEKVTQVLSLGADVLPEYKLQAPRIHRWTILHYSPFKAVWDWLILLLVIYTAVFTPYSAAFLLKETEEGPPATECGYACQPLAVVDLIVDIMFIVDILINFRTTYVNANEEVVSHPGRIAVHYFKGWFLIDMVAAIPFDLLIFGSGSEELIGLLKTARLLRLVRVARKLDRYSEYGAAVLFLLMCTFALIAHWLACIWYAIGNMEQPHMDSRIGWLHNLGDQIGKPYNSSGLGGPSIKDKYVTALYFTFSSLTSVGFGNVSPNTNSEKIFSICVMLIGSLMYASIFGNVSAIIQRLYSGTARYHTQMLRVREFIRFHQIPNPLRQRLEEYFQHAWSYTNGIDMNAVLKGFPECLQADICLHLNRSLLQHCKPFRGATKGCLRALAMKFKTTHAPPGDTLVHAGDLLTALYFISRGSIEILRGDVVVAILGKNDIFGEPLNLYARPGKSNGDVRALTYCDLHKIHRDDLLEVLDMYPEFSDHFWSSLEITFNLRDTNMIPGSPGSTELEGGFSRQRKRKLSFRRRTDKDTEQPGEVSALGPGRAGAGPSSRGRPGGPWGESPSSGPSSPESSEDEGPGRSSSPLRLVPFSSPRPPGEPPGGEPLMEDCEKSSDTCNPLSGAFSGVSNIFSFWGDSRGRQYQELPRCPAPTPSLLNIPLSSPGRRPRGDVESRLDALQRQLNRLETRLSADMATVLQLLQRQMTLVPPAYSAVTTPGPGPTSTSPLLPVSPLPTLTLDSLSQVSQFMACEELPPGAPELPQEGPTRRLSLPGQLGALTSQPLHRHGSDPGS

C#Cc1cc2cc(C(=O)N3CCc4cc(CN(C)C)ccc4C3)n(C)c2cn1
logD [1]: 1.2
IC50 [2]: 6000 nM

CC1CN(C(=O)c2cc3cc(Br)ncc3n2C)Cc2ccc(CN(C)C)cc21 (racemic)
logD [1]: 2.1
IC50 [2]: 110 nM

CN(C)Cc1ccc2c(c1)CCN(C(=O)c1cc3cc(I)ncc3n1C)C2
logD [1]: 2
IC50 [2]: 130 nM

CC1c2ccc(CN(C)C)cc2CCN1C(=O)c1cc2cc(Br)ncc2n1C (racemic)
logD [1]: 2.2
IC50 [2]: 500 nM

CC1Cc2cc(CN(C)C)ccc2CN1C(=O)c1cc2cc(Br)ncc2n1C (racemic)
logD [1]: 2.1
IC50 [2]: 710 nM

CN(C)Cc1ccc2c(c1)CCN(C(=O)c1cc3cc(-c4ccccc4)ncc3n1C)C2
logD [1]: 3
IC50 [2]: > 41000 nM

Cc1cc2cc(C(=O)N3CCc4cc(CN(C)C)ccc4C3)n(C)c2cn1
logD [1]: 1.3
IC50 [2]: 18900 nM

CN(C)Cc1ccc2c(c1)CCN(C(=O)c1cc3ccncc3n1C)C2
logD [1]: 0.9
IC50 [2]: 2900 nM

CN(C)Cc1ccc2c(c1)CCN(C(=O)c1cc3cc(Cl)ccc3n1C)C2
logD [1]: 3
IC50 [2]: 70 nM
IC50 [3]: 70 nM
IC50 [4]: 90 nM
IC50 [5]: 80 nM
solubility at 18 h [6]: 62 µM (≈ 23.7 µg/mL)
hepatocyte CLint [7]: 40 µL/min/1e6 cells
microsomal CLint [8]: 156 µL/min/mg
Papp A→B [9]: 7.8 ×10⁻⁶ cm/s
IC50 [10]: 2900 nM
IC50 [11]: 4900 nM
IC50 [12]: 10300 nM
IC50 [13]: 10500 nM

CN(C)Cc1ccc2c(c1)CCN(C(=O)c1cc3cc(Cl)ncc3n1C)C2
logD [1]: 1.5
IC50 [2]: 570 nM

CN(C)Cc1ccc2c(c1)CCN(C(=O)c1cc3cc(Br)ncc3n1C)C2
logD [1]: 1.7
IC50 [2]: 240 nM
IC50 [3]: 280 nM
IC50 [4]: 330 nM
IC50 [5]: 100 nM
solubility at 18 h [6]: > 1000 µM
hepatocyte CLint [7]: 5.3 µL/min/1e6 cells
microsomal CLint [8]: 16 µL/min/mg
Papp A→B [9]: 13.2 ×10⁻⁶ cm/s
IC50 [10]: > 20000 nM
IC50 [12]: > 33000 nM
IC50 [13]: > 33000 nM
inhibition (INH) [14]: Not Active
inhibition (INH) [15]: Not Active
inhibition (INH) [16]: Not Active
inhibition (INH) [17]: Not Active
inhibition (INH) [18]: Not Active

CN(C)Cc1ccc2c(c1)CCN(C(=O)c1cc3cc(C(F)(F)F)ncc3n1C)C2
logD [1]: 1.8
IC50 [2]: 3300 nM
